Experimental data taken from ChEMBL document CHEMBL1130396, “Angiotensin analogues palmitoylated in positions 1 and 4” (J Med Chem, 1997).
Where a SMILES comes first, the peptide text is derived from it. [ ]: non-standard residue; d: D form. The star is where a group is joined. X1 = CCCCCCCCCCCCCCCC(=O)OCCC(=O)*; Palmitoyl = CCCCCCCCCCCCCCCC(=O)*; X2 = CCCCCCCCCCCCCCCCCC*; Sar = CNCC(=O)O

Columns and labels:
[1] = biological target: T1, Type-1 angiotensin II receptor (Bos taurus, UniProt P25104); assay: Dissociation constant for [125 I] Ang binding to type 1 Angiotensin II receptor of bovine adrenocortical membranes
T1 sequence (P25104 whole entry): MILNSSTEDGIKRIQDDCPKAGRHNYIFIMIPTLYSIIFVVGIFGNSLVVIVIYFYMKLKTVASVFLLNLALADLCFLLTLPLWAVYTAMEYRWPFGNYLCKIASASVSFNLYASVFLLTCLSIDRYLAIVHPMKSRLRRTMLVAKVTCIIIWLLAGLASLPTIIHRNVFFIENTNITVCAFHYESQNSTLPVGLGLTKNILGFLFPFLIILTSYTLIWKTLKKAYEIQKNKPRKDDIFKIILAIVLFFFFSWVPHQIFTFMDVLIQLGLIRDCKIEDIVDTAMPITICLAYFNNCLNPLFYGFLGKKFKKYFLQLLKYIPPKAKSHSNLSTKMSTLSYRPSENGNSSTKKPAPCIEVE

[2] = biological target: T2, Type-1 angiotensin II receptor (Oryctolagus cuniculus, UniProt P34976); assay: Negative log of the dose of antagonist (compound) that reduces response of a double dose of […] to that of a single dose, on rabbit aorta; type: functional, tissue-based; details: for Kb: read-out: pA2 (converted)
T2 sequence (P34976 whole entry): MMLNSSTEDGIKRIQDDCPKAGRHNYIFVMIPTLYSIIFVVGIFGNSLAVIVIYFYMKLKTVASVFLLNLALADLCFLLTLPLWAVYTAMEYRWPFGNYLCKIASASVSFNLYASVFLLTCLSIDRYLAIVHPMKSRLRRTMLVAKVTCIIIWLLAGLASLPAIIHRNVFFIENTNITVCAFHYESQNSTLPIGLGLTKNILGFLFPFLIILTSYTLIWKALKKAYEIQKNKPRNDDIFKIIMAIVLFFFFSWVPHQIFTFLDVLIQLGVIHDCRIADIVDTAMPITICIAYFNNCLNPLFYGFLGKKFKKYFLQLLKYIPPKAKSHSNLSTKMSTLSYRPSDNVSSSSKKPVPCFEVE
How it was run: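 Rabbit thoracic aorta rings in oxygenated Krebs, pH 7.4, at 37 °C under 2 g tension were preincubated 10 min with single antagonist concentrations. Ang concentration-response curves were then run with and without antagonist. pA2 came from Schild plot, or was estimated from lower doses for long-acting analogues. Duration was followed by Ang curves at 30 min, 1.5 h and 3 h, washing every 20 min. At least three evaluations were done.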

[3] = biological target: T3, Type-1 angiotensin II receptor (Bos taurus) (UniProt P25104); assay: Relative affinity for type 1 Angiotensin II receptor of bovine adrenocortical membranes compared to angiotensin
T3 sequence (whole entry): T1 sequence (P25104 whole entry)
How it was run: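 Bovine adrenocortical membranes were incubated in 25 mM Tris/HCl (100 mM NaCl, 5 mM MgCl2, 0.2% BSA, pH 7.4) with peptide across 5 × 10^-11–10^-5 M and 30 pM [125I]Ang (final) for 45 min at 22 °C. Bound radioactivity was filtered and gamma-counted, with nonspecific binding defined by 1 µM Ang. […] At least three experiments were run in duplicate.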

[4] = biological target: T4, Type-1 angiotensin II receptor (Oryctolagus cuniculus) (UniProt P34976); assay: Relative affinity compared to the affinity of angiotensin II(Ang=100%) for Angiotensin II receptor, type 1 on rabbit aorta; type: tissue-based
T4 sequence (whole entry): T2 sequence (P34976 whole entry)

Oryctolagus cuniculus = organism: Oryctolagus cuniculus; assay: Negative log of the dose of agonist that produces half-maximal contraction on rabbit aorta; type: functional
How it was run: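 New Zealand rabbit thoracic aorta rings (5 mm) were held in oxygenated Krebs, pH 7.4, at 37 °C under 2 g tension and equilibrated for 90 min. Isometric contractions were recorded. Cumulative dose-response curves (5 × 10^-11–10^-5 M) were expressed as % of maximal Ang stimulation, and pD2 was taken as the negative log of the dose giving half-maximal contraction. At least three evaluations were done.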

## CCCCCCCCCCCCCCCC(=O)OC[C@H](NC(C)=O)C(=O)N[C@@H](CCCNC(=N)N)C(=O)N[C@H](C(=O)N[C@@H](Cc1ccc(O)cc1)C(=O)N[C@H](C(=O)N[C@@H](Cc1cnc[nH]1)C(=O)N1CCC[C@H]1C(=O)N[C@@H](Cc1ccccc1)C(=O)O)C(C)C)C(C)C (Ac-S(Palmitoyl)RVYVHPF-OH)
[1]
  Kd: 490 nM

## CCCCCCCCCCCCCCCCCCOc1ccc(C[C@H](NC(=O)[C@@H](NC(=O)[C@H](CCCNC(=N)N)NC(=O)CNC)C(C)C)C(=O)N[C@H](C(=O)N[C@@H](Cc2cnc[nH]2)C(=O)N2CCC[C@H]2C(=O)N[C@@H](Cc2ccccc2)C(=O)O)C(C)C)cc1 (H-[Sar]RVY(X2)VHPF-OH)
[1]
  Kd: 1550 nM

## CCCCCCCCCCCCCCCC(=O)OC[C@H](NC(C)=O)C(=O)N[C@@H](CCCN=C(N)N)C(=O)N[C@H](C(=O)N[C@@H](Cc1ccc(O)cc1)C(=O)N[C@H](C(=O)N[C@@H](Cc1c[nH]cn1)C(=O)N1CCC[C@H]1C(=O)N[C@H](Cc1cccc2ccccc12)C(=O)O)C(C)C)C(C)C
[2]
  pA2: < 5.5
[3]
  RA: 0.21
[1]
  pKd: 5.65

## CNCC(=O)N[C@@H](CCCNC(=N)N)C(=O)N[C@H](C(=O)N[C@@H](Cc1ccc(O)cc1)C(=O)N[C@H](C(=O)N[C@@H](Cc1cnc[nH]1)C(=O)N1CCC[C@H]1C(=O)N[C@H](Cc1ccc2ccccc2c1)C(=O)O)C(C)C)C(C)C
[2]
  Kb: 7.94 nM
[1]
  Kd: 16.6 nM

## CC[C@H](C)[C@H](NC(=O)[C@H](Cc1ccc(O)cc1)NC(=O)[C@@H](NC(=O)[C@H](CCCNC(=N)N)NC(=O)[C@@H](N)CC(=O)O)C(C)C)C(=O)N[C@@H](Cc1cnc[nH]1)C(=O)N1CCC[C@H]1C(=O)N[C@@H](Cc1ccccc1)C(=O)O [ANGIOTENSIN II]
[4]
  RA: 100
[3]
  RA: 100
Oryctolagus cuniculus
  pD2: 8.33

## CCCCCCCCCCCCCCCC(=O)Oc1ccc(C[C@H](NC(=O)[C@@H](NC(=O)[C@H](CCCN=C(N)N)NC(=O)CNC)C(C)C)C(=O)N[C@H](C(=O)N[C@@H](Cc2c[nH]cn2)C(=O)N2CCC[C@H]2C(=O)N[C@H](Cc2ccc3ccccc3c2)C(=O)O)C(C)C)cc1
[3]
  RA: 2.57

## CCCCCCCCCCCCCCCC(=O)OCCC(=O)N[C@@H](CCCN=C(N)N)C(=O)N[C@H](C(=O)N[C@@H](Cc1ccc(O)cc1)C(=O)N[C@H](C(=O)N[C@@H](Cc1c[nH]cn1)C(=O)N1CCC[C@H]1C(=O)N[C@@H](Cc1ccccc1)C(=O)O)C(C)C)C(C)C (X1-RVYVHPF-OH)
[4]
  RA: 0.13
[3]
  RA: 0.21
[1]
  Kd: 2750 nM
Oryctolagus cuniculus
  pD2: 5.46

## CC(C)[C@H](NC(=O)[C@H](CCCN=C(N)N)NC(=O)CCO)C(=O)N[C@@H](Cc1ccc(O)cc1)C(=O)N[C@H](C(=O)N[C@@H](Cc1c[nH]cn1)C(=O)N1CCC[C@H]1C(=O)N[C@H](Cc1ccccc1)C(=O)O)C(C)C
[2]
  Kb: 4900 nM
[3]
  RA: 0.09
[1]
  Kd: 6460 nM

## CNCC(=O)N[C@@H](CCCN=C(N)N)C(=O)N[C@H](C(=O)N[C@@H](Cc1ccc(O)cc1)C(=O)N[C@H](C(=O)N[C@@H](Cc1c[nH]cn1)C(=O)N1CCC[C@H]1C(=O)N[C@H](Cc1ccc2ccccc2c1)C(=O)O)C(C)C)C(C)C
[3]
  RA: 34.7

## CCCCCCCCCCCCCCCC(=O)Oc1ccc(C[C@H](NC(=O)[C@@H](NC(=O)[C@H](CCCN=C(N)N)NC(=O)CNC)C(C)C)C(=O)N[C@H](C(=O)N[C@@H](Cc2c[nH]cn2)C(=O)N2CCC[C@H]2C(=O)N[C@@H](Cc2ccccc2)C(=O)O)C(C)C)cc1 [listing 1 of 2 here]
[2]
  Kb: 36.3 nM
[1]
  Kd: 3.55 nM

## CC(C)[C@H](NC(=O)[C@H](CCCN=C(N)N)NC(=O)CCO)C(=O)N[C@@H](Cc1ccc(O)cc1)C(=O)N[C@H](C(=O)N[C@@H](Cc1c[nH]cn1)C(=O)N1CCC[C@H]1C(=O)N[C@@H](Cc1ccccc1)C(=O)O)C(C)C
[4]
  RA: 7.95
[3]
  RA: 5.53
[1]
  Kd: 105 nM
Oryctolagus cuniculus
  pD2: 7.23

## CCCCCCCCCCCCCCCC(=O)Oc1ccc(C[C@H](NC(=O)[C@@H](NC(=O)[C@H](CCCNC(=N)N)NC(=O)CNC)C(C)C)C(=O)N[C@H](C(=O)N[C@@H](Cc2cnc[nH]2)C(=O)N2CCC[C@H]2C(=O)N[C@H](Cc2ccc3ccccc3c2)C(=O)O)C(C)C)cc1
[2]
  Kb: 102 nM
[1]
  Kd: 224 nM

## CNCC(=O)N[C@@H](CCCN=C(N)N)C(=O)N[C@H](C(=O)N[C@@H](Cc1ccc(O)cc1)C(=O)N[C@H](C(=O)N[C@@H](Cc1c[nH]cn1)C(=O)N1CCC[C@H]1C(=O)N[C@H](Cc1ccccc1)C(=O)O)C(C)C)C(C)C
[4]
  RA: 174
[3]
  RA: 407

## CNCC(=O)N[C@@H](CCCN=C(N)N)C(=O)N[C@H](C(=O)N[C@@H](Cc1ccc(O)cc1)C(=O)N[C@H](C(=O)N[C@@H](Cc1c[nH]cn1)C(=O)N1CCC[C@H]1C(=O)N[C@@H](Cc1ccccc1)C(=O)O)C(C)C)C(C)C
Oryctolagus cuniculus
  pD2: 8.57

## CC(C)[C@H](NC(=O)[C@H](CCCN=C(N)N)NC(=O)[C@@H](N)CO)C(=O)N[C@@H](Cc1ccc(O)cc1)C(=O)N[C@H](C(=O)N[C@@H](Cc1c[nH]cn1)C(=O)N1CCC[C@H]1C(=O)N[C@@H](Cc1ccccc1)C(=O)O)C(C)C (H-SRVYVHPF-OH)
[4]
  RA: 22.4
[3]
  RA: 75.8
Oryctolagus cuniculus
  pD2: 7.68

## CC(=O)N[C@@H](CO)C(=O)N[C@@H](CCCN=C(N)N)C(=O)N[C@H](C(=O)N[C@@H](Cc1ccc(O)cc1)C(=O)N[C@H](C(=O)N[C@@H](Cc1c[nH]cn1)C(=O)N1CCC[C@H]1C(=O)N[C@@H](Cc1ccccc1)C(=O)O)C(C)C)C(C)C (Ac-SRVYVHPF-OH)
[4]
  RA: 16.2
[3]
  RA: 32.4
[1]
  Kd: 17.8 nM
Oryctolagus cuniculus
  pD2: 7.54

## CC(=O)N[C@@H](CO)C(=O)N[C@@H](CCCN=C(N)N)C(=O)N[C@H](C(=O)N[C@@H](Cc1ccc(O)cc1)C(=O)N[C@H](C(=O)N[C@@H](Cc1c[nH]cn1)C(=O)N1CCC[C@H]1C(=O)N[C@H](Cc1cccc2ccccc12)C(=O)O)C(C)C)C(C)C
[2]
  pA2: 6.99
[3]
  RA: 1.78
[1]
  pKd: 6.49

## CCCCCCCCCCCCCCCC(=O)Oc1ccc(C[C@H](NC(=O)[C@@H](NC(=O)[C@H](CCCN=C(N)N)NC(=O)CNC)C(C)C)C(=O)N[C@H](C(=O)N[C@@H](Cc2c[nH]cn2)C(=O)N2CCC[C@H]2C(=O)N[C@@H](Cc2ccccc2)C(=O)O)C(C)C)cc1 [listing 2 of 2 here]
Oryctolagus cuniculus
  pD2: 7.61

## CCCCCCCCCCCCCCCC(=O)Oc1ccc(C[C@H](NC(=O)[C@@H](NC(=O)[C@H](CCCN=C(N)N)NC(=O)CNC)C(C)C)C(=O)N[C@H](C(=O)N[C@@H](Cc2c[nH]cn2)C(=O)N2CCC[C@H]2C(=O)N[C@H](Cc2ccccc2)C(=O)O)C(C)C)cc1
[3]
  RA: 162

## CC(C)[C@H](NC(=O)[C@H](CCCNC(=N)N)NC(=O)[C@@H](N)CO)C(=O)N[C@@H](Cc1ccc(O)cc1)C(=O)N[C@H](C(=O)N[C@@H](Cc1cnc[nH]1)C(=O)N1CCC[C@H]1C(=O)N[C@@H](Cc1ccccc1)C(=O)O)C(C)C (H-SRVYVHPF-OH)
[1]
  Kd: 7.59 nM

## CCCCCCCCCCCCCCCC(=O)OC[C@H](NC(C)=O)C(=O)N[C@@H](CCCN=C(N)N)C(=O)N[C@H](C(=O)N[C@@H](Cc1ccc(O)cc1)C(=O)N[C@H](C(=O)N[C@@H](Cc1c[nH]cn1)C(=O)N1CCC[C@H]1C(=O)N[C@@H](Cc1ccccc1)C(=O)O)C(C)C)C(C)C (Ac-S(Palmitoyl)RVYVHPF-OH)
[3]
  RA: 1.17
Oryctolagus cuniculus
  pD2: <5.5
